Measured values reported in ChEMBL document CHEMBL4732078 (Eur J Med Chem, 2021).
The source made the active and inactive calls. The rule behind the calls is not given here.

Tests used:
[1] = biological target: T1, Phosphatidylinositol 4,5-bisphosphate 3-kinase catalytic subunit alpha isoform (Homo sapiens, UniProt P42336); test: Inhibition of human PI3Kalpha using PIP2 as substrate in presence of ATP measured after 30 mins by HTRF assay
Outline: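 HTRF kit assay. Enzyme incubated with 10 μM PIP2; reaction started by adding ATP and run 30 min at room temperature, then stop solution and detection mix added and luminescence read. Compounds kept as 10 mM DMSO stocks.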

[2] = test system: RAF proto-oncogene serine/threonine-protein kinase (Homo sapiens), P04049 [Y340D,Y341D]; test: Inhibition of human recombinant c-Raf Y340D/Y341D mutant (306 to end residues) using inactive MEK1 as substrate at 10 uM incubated for 40 mins in presence of [gamma33P-ATP] by radiometric scintillation counting analysis
Sequence of RAF proto-oncogene serine/threonine-protein kinase (Homo sapiens), P04049 [Y340D,Y341D] (P04049 whole entry Y340D/Y341D, canonical isoform): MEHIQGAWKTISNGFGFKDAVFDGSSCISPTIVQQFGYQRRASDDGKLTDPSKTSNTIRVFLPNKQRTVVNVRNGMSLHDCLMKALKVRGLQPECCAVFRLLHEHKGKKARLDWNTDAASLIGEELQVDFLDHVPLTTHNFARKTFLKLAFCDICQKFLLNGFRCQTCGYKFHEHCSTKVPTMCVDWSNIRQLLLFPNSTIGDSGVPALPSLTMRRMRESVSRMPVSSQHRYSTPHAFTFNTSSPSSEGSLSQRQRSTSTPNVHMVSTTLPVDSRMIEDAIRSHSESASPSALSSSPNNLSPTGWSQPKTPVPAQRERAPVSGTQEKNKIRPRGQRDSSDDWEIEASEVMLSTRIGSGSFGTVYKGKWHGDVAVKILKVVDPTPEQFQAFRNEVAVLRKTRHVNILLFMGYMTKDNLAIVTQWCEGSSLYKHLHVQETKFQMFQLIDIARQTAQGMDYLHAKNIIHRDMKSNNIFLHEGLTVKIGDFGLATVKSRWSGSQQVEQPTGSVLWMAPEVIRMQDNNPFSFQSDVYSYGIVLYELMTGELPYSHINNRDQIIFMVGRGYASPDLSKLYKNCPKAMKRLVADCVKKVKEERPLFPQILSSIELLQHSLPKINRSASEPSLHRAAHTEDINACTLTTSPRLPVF

[3] = biological target: T1, Phosphatidylinositol 4,5-bisphosphate 3-kinase catalytic subunit alpha isoform; test: Inhibition of PI3Kalpha (unknown origin) transfected in human Rh30 cells assessed as reduction in AKT phosphorylation at Ser473 at 14 nM by western blot analysis; format: cell-based
Outline: (§1)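 Rh30 cells ectopically expressing membrane-anchored, N-terminally myristoylated, constitutively active p110α, β, γ or δ. Akt phosphorylation assessed by Western blot; lysates made in RIPA buffer, equal protein heated at 95 °C for 10 min in SDS loading buffer.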

[4] = biological target: T1, Phosphatidylinositol 4,5-bisphosphate 3-kinase catalytic subunit alpha isoform; test: Inhibition of PI3Kalpha in human U87MG cells assessed as reduction in rhIGF1-stimulated AKT phosphorylation at Ser473 treated for 1 hr followed by incubation with IGF1 for 10 mins by western blot analysis; format: cell-based; settings: U-87 MG, dose 0.01-1 µM, time 70.0 min
Outline: (§2)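 U87MG or Rh30 cells held 24 h in serum-free medium, exposed to compound for 1 h, then stimulated with 50 ng/ml IGF-I for 10 min. Lysates blotted for Akt, pAkt T308 and pAkt S473.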

[5] = biological target: T1, Phosphatidylinositol 4,5-bisphosphate 3-kinase catalytic subunit alpha isoform; test: Inhibition of PI3Kalpha in human Rh30 cells assessed as reduction in rhIGF1-stimulated AKT phosphorylation at Ser473 treated for 1 hr followed by incubation with IGF1 for 10 mins by western blot analysis; format: cell-based; settings: dose 0.01-1 µM, time 70.0 min; outline: as §2
HCC1954 = test: Antiproliferative activity against human HCC1954 cells assessed as reduction in cell viability after 72 hrs by sulforhodamine B assay; format: functional, cell-based; settings: HCC1954, 72 h
Outline: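 SRB assay. Exponentially growing cells seeded at 3000–5000/well, compounds added serially diluted after 24 h, cultured 72 h. Cells fixed with 10% TCA, stained with SRB, dye dissolved in 10 mM Tris-HCl, absorbance read at 560 nm. Inhibition = (ODcontrol − ODtreated)/ODcontrol × 100%. IC50 is the mean of at least three independent tests.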

SK-OV-3 [6] = test: Antitumor activity against human SK-OV-3 cells xenografted in BALB/cA nude mouse assessed as tumor growth at 5 mg/kg, po administered once a day for 21 days and measured twice per week; format: functional; settings: dose 5 mg/kg/day; time 21 day
Outline: (§3)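 Female BALB/cA nude mice, 4–5 weeks old. SKOV-3 xenografts passaged once in vivo, then 1.5 mm³ fragments implanted s.c. in the right flank by trocar. At about 100 mm³ mice were randomized to vehicle or drug given orally once daily. Tumor size and body weight measured twice weekly; V = length × width²/2.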

SK-OV-3 [7] = test: Antitumor activity against human SK-OV-3 cells xenografted in BALB/cA nude mouse assessed as tumor growth at 10 mg/kg, po administered once a day for 21 days and measured twice per week; format: functional; settings: dose 10 mg/kg/day; time 21 day; outline: as §3
[8] = Toxicity in BALB/cA nude mouse xenografted with human SK-OV-3 cells assessed as changes in body weight at 5 to 20 mg/kg, po administered once a day for 21 days and measured twice per week; format: organism-based; settings: in vivo, 504 h, dose 5-20 mg/kg/day, time 21 day
Outline: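 Female BALB/cA nude mice, 4–5 weeks old, received s.c. passaged SKOV-3 tumor fragments (1.5 mm³) in the right flank. At about 100 mm³ they were randomized to oral vehicle or compound once daily for 21 days. Body weight was measured individually twice per week.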

[9] = Toxicity in 6 hrs fasted BALB/cA nude mouse xenografted with human SK-OV-3 cells assessed as blood glucose tolerance at 5 to 20 mg/kg, po administered once a day for 18 days and measured upto 2 hrs post-last dose by oral glucose tolerance test; format: organism-based; settings: in vivo, 432 h, dose 5-20 mg/kg/day, time 18 day
Outline: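 Female BALB/cA nude mice, 4–5 weeks old, carried s.c. SKOV-3 xenograft fragments. They were dosed orally once daily for 18 days with vehicle or compound, then fasted 6 h and given glucose orally at 2 g/kg. Blood was sampled at set times up to 2 h, and glucose was measured with a blood glucose meter.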

[10] = Metabolic stability in human hepatocytes assessed as intrinsic clearance; format: ADME, cell-based, Hepatocyte; settings: read-out: CLH
[11] = Metabolic stability in cynomolgus monkey hepatocytes assessed as intrinsic clearance; format: ADME, cell-based, Macaca fascicularis, Hepatocyte; settings: read-out: CLH
[12] = biological target: Phosphatidylinositol 4,5-bisphosphate 3-kinase catalytic subunit beta isoform (Homo sapiens) (UniProt P42338); test: Inhibition of PI3Kbeta (unknown origin) transfected in human Rh30 cells assessed as reduction in AKT phosphorylation at Thr308 residue at 10XIC50 by western blot analysis; format: cell-based; outline: as §1
Sequence of Phosphatidylinositol 4,5-bisphosphate 3-kinase catalytic subunit beta isoform (Homo sapiens) (P42338 whole entry, looked up, canonical isoform): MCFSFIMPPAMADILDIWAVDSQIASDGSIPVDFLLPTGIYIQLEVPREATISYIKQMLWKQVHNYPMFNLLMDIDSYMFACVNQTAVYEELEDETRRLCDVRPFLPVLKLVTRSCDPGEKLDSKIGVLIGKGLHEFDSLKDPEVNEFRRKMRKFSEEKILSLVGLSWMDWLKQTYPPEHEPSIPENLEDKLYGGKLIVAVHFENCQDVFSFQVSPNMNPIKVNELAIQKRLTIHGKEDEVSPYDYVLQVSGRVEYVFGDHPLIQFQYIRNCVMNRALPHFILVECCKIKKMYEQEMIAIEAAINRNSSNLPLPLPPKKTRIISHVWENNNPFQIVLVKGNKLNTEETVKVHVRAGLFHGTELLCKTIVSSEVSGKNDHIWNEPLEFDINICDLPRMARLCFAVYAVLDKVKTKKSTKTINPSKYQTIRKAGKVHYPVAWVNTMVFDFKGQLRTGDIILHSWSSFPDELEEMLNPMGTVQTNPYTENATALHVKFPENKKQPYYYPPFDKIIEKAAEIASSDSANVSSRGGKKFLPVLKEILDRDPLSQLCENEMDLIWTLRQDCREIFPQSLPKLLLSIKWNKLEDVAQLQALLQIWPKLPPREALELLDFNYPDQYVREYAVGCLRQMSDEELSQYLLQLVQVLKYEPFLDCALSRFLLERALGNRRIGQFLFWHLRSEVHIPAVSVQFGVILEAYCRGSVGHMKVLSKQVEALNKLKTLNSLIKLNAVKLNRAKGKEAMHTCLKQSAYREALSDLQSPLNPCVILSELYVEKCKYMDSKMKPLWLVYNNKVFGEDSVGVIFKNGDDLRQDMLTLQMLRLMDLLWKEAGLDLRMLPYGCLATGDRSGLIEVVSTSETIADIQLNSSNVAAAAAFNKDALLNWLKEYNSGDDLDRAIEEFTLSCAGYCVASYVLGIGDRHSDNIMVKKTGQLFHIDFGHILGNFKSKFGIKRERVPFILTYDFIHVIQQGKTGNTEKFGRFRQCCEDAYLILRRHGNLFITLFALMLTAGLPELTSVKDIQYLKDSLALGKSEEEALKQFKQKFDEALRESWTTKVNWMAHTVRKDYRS

[13] = biological target: Phosphatidylinositol 4,5-bisphosphate 3-kinase catalytic subunit gamma isoform (Homo sapiens) (UniProt P48736); test: Inhibition of PI3Kgamma (unknown origin) transfected in human Rh30 cells assessed as reduction in AKT phosphorylation at Thr308 residue at 10XIC50 by western blot analysis; format: cell-based; outline: as §1
Sequence of Phosphatidylinositol 4,5-bisphosphate 3-kinase catalytic subunit gamma isoform (Homo sapiens) (P48736 whole entry, looked up, canonical isoform): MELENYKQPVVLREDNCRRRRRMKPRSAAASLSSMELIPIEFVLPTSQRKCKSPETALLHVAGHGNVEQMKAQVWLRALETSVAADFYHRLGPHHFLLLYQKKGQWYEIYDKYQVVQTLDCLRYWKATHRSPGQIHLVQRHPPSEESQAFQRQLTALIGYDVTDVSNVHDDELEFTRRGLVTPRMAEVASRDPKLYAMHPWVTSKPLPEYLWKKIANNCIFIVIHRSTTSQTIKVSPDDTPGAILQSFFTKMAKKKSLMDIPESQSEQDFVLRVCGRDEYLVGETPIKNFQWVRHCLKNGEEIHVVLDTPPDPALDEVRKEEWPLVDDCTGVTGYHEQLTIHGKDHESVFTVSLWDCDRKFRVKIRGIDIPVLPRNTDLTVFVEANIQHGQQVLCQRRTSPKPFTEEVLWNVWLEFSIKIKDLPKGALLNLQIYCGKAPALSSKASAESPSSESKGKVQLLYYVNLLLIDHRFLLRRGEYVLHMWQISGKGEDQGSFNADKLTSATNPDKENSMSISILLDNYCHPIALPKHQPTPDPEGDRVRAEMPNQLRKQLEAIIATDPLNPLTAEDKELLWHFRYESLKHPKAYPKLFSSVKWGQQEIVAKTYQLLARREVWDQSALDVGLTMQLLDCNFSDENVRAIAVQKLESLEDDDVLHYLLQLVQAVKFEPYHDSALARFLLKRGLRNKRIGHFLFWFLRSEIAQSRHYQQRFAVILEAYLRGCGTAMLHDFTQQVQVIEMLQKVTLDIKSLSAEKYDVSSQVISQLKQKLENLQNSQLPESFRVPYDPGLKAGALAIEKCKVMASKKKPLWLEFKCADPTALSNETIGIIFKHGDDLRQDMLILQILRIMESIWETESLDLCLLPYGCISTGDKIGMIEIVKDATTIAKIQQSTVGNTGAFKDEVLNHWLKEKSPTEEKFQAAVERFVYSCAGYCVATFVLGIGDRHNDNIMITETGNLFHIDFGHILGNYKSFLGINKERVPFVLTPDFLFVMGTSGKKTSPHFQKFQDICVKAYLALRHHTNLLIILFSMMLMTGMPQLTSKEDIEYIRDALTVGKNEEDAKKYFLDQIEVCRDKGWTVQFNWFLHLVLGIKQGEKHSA

[14] = biological target: CYP450 (isoform not stated) (Homo sapiens, UniProt P04798+P05177+P05181+P08684+P10632+P10635+P11509+P11712+P13584+P20813+P20815+P20853+P24462+P24903+P33260+P33261+P51589+P78329+P98187+Q02928+Q08477+Q16678+Q16696+Q5TCH4+Q6VVX0+Q7Z449+Q8TAV3+Q96SQ9+Q9HB55); test: Inhibition of CYP450 (unknown origin); format: ADME, protein assay
Homo sapiens [15] = organism: Homo sapiens; test: Selectivity index, ratio of IC50 for human PI3K p110delta/p85alpha to IC50 for human PI3Kalpha by HTRF assay
Outline: (§4)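 The PI3K isoforms were assayed with an HTRF kit. Each enzyme was incubated in assay buffer containing 10 μM PIP2, and the reaction was started with ATP and run 30 min at room temperature. Stop solution and detection mix were then added and light emission was read. IC50 values were averages of at least 3 separate determinations, and each index is the ratio of IC50 values.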

Homo sapiens [16] = organism: Homo sapiens; test: Selectivity index, ratio of IC50 for human PI3Kgamma R459Q mutant to IC50 for human PI3Kalpha by HTRF assay; outline: as §4
[17] = Inhibition of human PI3K p110alpha E545K mutant/p85alpha using PIP2 as substrate incubated for 30 mins in presence of ATP by HTRF assay
[18] = Inhibition of human PI3K p110alpha H1047R mutant/p85alpha using PIP2 as substrate incubated for 30 mins in presence of ATP by HTRF assay

T1 sequence (P42336 whole entry, canonical isoform): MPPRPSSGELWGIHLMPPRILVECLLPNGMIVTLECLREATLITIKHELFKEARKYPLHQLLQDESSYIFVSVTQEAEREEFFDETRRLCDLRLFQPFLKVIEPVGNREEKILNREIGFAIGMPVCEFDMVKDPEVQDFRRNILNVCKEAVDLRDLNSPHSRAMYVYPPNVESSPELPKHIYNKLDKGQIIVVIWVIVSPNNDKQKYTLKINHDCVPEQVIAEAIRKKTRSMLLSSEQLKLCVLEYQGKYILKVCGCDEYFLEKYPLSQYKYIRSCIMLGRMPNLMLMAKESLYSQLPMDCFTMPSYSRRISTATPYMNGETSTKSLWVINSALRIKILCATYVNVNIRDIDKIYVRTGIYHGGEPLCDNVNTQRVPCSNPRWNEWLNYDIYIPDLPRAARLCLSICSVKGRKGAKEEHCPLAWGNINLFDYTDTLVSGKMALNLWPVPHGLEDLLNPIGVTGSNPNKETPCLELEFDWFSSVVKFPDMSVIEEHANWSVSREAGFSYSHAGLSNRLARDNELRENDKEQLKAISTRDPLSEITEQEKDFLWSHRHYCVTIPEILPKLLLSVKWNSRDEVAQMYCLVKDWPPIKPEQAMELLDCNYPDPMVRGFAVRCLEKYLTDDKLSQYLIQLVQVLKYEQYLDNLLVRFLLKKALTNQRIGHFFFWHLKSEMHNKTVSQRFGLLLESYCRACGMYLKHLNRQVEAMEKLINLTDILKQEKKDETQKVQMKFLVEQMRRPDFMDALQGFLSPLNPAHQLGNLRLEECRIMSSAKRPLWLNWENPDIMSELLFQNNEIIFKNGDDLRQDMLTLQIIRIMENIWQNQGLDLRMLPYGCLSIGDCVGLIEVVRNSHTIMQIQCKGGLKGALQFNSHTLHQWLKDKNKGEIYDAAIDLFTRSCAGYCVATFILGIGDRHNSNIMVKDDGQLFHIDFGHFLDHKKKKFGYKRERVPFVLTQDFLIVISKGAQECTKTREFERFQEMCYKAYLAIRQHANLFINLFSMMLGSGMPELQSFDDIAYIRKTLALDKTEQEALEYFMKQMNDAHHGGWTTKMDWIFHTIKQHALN

## COC(=O)Nc1cc(C(F)(F)F)c(-c2nc(N3CCOCC3)c3cc(CN4CCN(S(C)(=O)=O)CC4)cn3n2)cn1 [RISOVALISIB]
[1]
  IC50: 5.9 nM
[2]
  inhibition: > 50%
[3]
  inhibition: Active
[4]
  inhibition: Dose-dependent effect
[5]
  inhibition: Dose-dependent effect
HCC1954
  IC50: < 1000 nM
SK-OV-3 [6]
  Activity: 67.4%
SK-OV-3 [7]
  Activity: 48.1%
[8]
  Activity: Non-Toxic
[9]
  Activity: Non-Toxic
[10]
  CLint scaled: 3.05 mL/min/kg
[11]
  CLint scaled: 29 mL/min/kg
[12]
  inhibition: Active
[13]
  inhibition: Active
[14]
  IC50: > 30 µM
Homo sapiens [15]
  Ratio IC50: 13
Homo sapiens [16]
  Ratio IC50: 38
[17]
  IC50: 17.1 nM
[18]
  IC50: 8.4 nM
